For experiment [1], the system named is L02. The experiment in a line: Cytotoxicity against human L02 cells assessed as cell viability after 24 hrs by MTT assay. Type of experiment: functional, cell-based. The note with it: L02, 24 h. An outline of the steps: (§1)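 Cells pre-cultured 24 h at 37 C, then exposed for 24 h to compounds at […], with drug-free and DMSO solvent controls. MTT read-out: formazan dissolved in DMSO, absorbance at 568 nm. Inhibition rate taken relative to the negative control. IC50 from triplicate measurements.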
(In general: Formazan colour is commonly taken as a measure of viable cells.)

The subject of experiment [2] is SMMC-7721. The experiment in a line: Cytotoxicity against human SMMC-7721 cells assessed as cell viability after 24 hrs by MTT assay. The note with it: SMMC-7721, 24 h. Type of experiment: functional, cell-based. The gist of the method:
as §1

The subject of experiment [3] is SMMC-7721. The experiment in a line: Induction of apoptosis in human SMMC-7721 cells assessed as viable cells at 10 ug/ml after 48 hrs annexin V-[…]/PI by flow cytometry (reference value: 93.54 to 94.31%). Format: functional. The settings on record: read-out: Activity.
For experiment [4], the system named is MCF-10A. Description: Cytotoxicity against human MCF-10A cells assessed as cell viability after 48 hrs by MTT assay. Type of experiment: cell-based. The gist of the method:
(§2)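 Cells pre-cultured 24 h at 37 C, then given fresh medium with compound at […] alongside drug-free and DMSO solvent controls. Incubated 48 h at 37 C, then MTT (2 mg/mL in PBS) added for 4 h. Formazan dissolved in DMSO and A568 read. Inhibition rate taken relative to the negative control. IC50 from triplicate measurements.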

Experiment [5] relates to SMMC-7721. The experiment in a line: Induction of apoptosis in human SMMC-7721 cells assessed as necrotic cells at 10 ug/ml after 48 hrs annexin V-[…]/PI by flow cytometry (reference value: 0.15 to 0.29%). Type of experiment: functional. The settings on record: dose 10 µg/ml. Background: A flow cytometer gives signals particle by particle.
The test system of experiment [6] is SMMC-7721. Description: Induction of apoptosis in human SMMC-7721 cells assessed as late apoptotic cells at 100 ug/ml after 48 hrs annexin V-[…]/PI by flow cytometry (reference value: 2.42 to 3%). Format: functional. The note with it: dose 100 µg/ml.
In experiment [7] the test system is MCF7. Description: Cytotoxicity against human MCF7 cells assessed as cell viability after 48 hrs by MTT assay. Format: functional, cell-based. The settings on record: MCF7, 48 h. The gist of the method:
as §2

Experiment [8] relates to SMMC-7721. The experiment in a line: Induction of apoptosis in human SMMC-7721 cells assessed as necrotic cells at 0.1 ug/ml after 48 hrs annexin V-[…]/PI by flow cytometry (reference value: 0.15 to 0.29%). Type of experiment: functional. The settings on record: dose 0.1 µg/ml.
A short description of experiment [9]: Cytotoxicity against human HCCLM3 cells assessed as cell viability after 48 hrs by MTT assay. Type of experiment: functional, cell-based. The note with it: HCCLM3, 48 h. The gist of the method: as §2
The subject of experiment [10] is SMMC-7721. The experiment in a line: Induction of apoptosis in human SMMC-7721 cells assessed as early apoptotic cells at 10 ug/ml after 48 hrs annexin V-[…]/PI by flow cytometry (reference value: 3.3 to 3.16%). Format: functional. The note with it: dose 10 µg/ml.
Experiment [11] has as its system SMMC-7721. Description: Induction of apoptosis in human SMMC-7721 cells assessed as late apoptotic cells at 0.1 ug/ml after 48 hrs annexin V-[…]/PI by flow cytometry (reference value: 2.42 to 3%). Type of experiment: functional. The settings on record: dose 0.1 µg/ml.
Experiment [12] concerns Huh-7. Description: Cytotoxicity against human HUH-7 cells assessed as cell viability after 48 hrs by MTT assay. Format: functional, cell-based. The settings on record: Huh-7, 48 h. The gist of the method: as §2
Experiment [13] relates to SMMC-7721. Description: Induction of apoptosis in human SMMC-7721 cells assessed as necrotic cells at 100 ug/ml after 48 hrs annexin V-[…]/PI by flow cytometry (reference value: 0.15 to 0.29%). Type of experiment: functional. The note with it: dose 100 µg/ml.
The subject of experiment [14] is SMMC-7721. The experiment in a line: Induction of apoptosis in human SMMC-7721 cells assessed as early apoptotic cells at 100 ug/ml after 48 hrs annexin V-[…]/PI by flow cytometry (reference value: 3.3 to 3.16%). Type of experiment: functional. The settings on record: dose 100 µg/ml.
Experiment [15] has as its system SMMC-7721. Description: Induction of apoptosis in human SMMC-7721 cells assessed as late apoptotic cells at 10 ug/ml after 48 hrs annexin V-[…]/PI by flow cytometry (reference value: 2.42 to 3%). Type of experiment: functional. The settings on record: dose 10 µg/ml.
Experiment [16] concerns CCD-18Co. Description: Cytotoxicity against human CCD-18C0 cells assessed as cell viability after 48 hrs by MTT assay. Format: functional, cell-based. An outline of the steps:
as §2

The test system of experiment [17] is SMMC-7721. The experiment in a line: Cytotoxicity against human SMMC-7721 cells assessed as cell viability after 48 hrs in presence of 100 umol/L FeSO4 by MTT assay. Type of experiment: functional, cell-based. The settings on record: SMMC-7721, 48 h.
Experiment [18] has as its system SMMC-7721. Description: Induction of apoptosis in human SMMC-7721 cells assessed as early apoptotic cells at 0.1 ug/ml after 48 hrs annexin V-[…]/PI by flow cytometry (reference value: 3.3 to 3.16%). Format: functional. The note with it: dose 0.1 µg/ml.
Experiment [19] deals with SMMC-7721. Description: Cytotoxicity against human SMMC-7721 cells assessed as cell viability after 48 hrs by MTT assay. Format: functional, cell-based. The note with it: SMMC-7721, 48 h. The gist of the method: as §2
Experiment [20] has as its system MHCC97H. The experiment in a line: Cytotoxicity against human MHCC97H cells assessed as cell viability after 48 hrs by MTT assay. Format: functional, cell-based. An outline of the steps: as §2
The test system of experiment [21] is SMMC-7721. Description: Induction of apoptosis in human SMMC-7721 cells assessed as viable cells at 0.1 ug/ml after 48 hrs annexin V-[…]/PI by flow cytometry (reference value: 93.54 to 94.31%). Type of experiment: functional. The settings on record: read-out: Activity.
The test system of experiment [22] is SMMC-7721. The experiment in a line: Induction of apoptosis in human SMMC-7721 cells assessed as viable cells at 100 ug/ml after 48 hrs annexin V-[…]/PI by flow cytometry (reference value: 93.54 to 94.31%). Type of experiment: functional. The note with it: read-out: Activity.
Experiment [23] concerns HCT-116. The experiment in a line: Cytotoxicity against human HCT-116 cells assessed as cell viability after 48 hrs by MTT assay. The settings on record: HCT-116, 48 h. Format: functional, cell-based. The gist of the method: as §2

For orientation: IC50 means the concentration at which inhibition is half-maximal. Turning to `C[C@@H]1CC[C@H]2[C@@H](C)C(=O)O[C@@H]3O[C@@]4(C)CC[C@@H]1[C@]32OO4` [ARTEMISININ], the concentration for half-maximal inhibition (IC50) came to 430 nM in experiment [1] and 630 nM in [2].

Turning to `C[C@H]1[C@H](N2CCN(C3=C(Cl)C(=O)OC3O[C@H]3CC4CCC3(C)C4(C)C)CC2)O[C@@H]2O[C@@]3(C)CC[C@H]4[C@H](C)CC[C@@H]1[C@@]24OO3` (stereo partly drawn), the IC50 in experiment [1] came to 460 nM; in experiment [2] it was 570 nM.

Regarding `CC(C)[C@H]1CC[C@H](C)C[C@@H]1O[C@H]1OC(=O)C(Cl)=C1N1CCN([C@@H]2O[C@@H]3O[C@@]4(C)CC[C@H]5[C@H](C)CC[C@@H]([C@H]2C)[C@@]35OO4)CC1`, the IC50 amounted to 640 nM in [1] and 520 nM in [2].

For the compound `COC1OC(=O)C(Br)=C1N1CCN([C@@H]2O[C@@H]3O[C@@]4(C)CC[C@H]5[C@H](C)CC[C@@H]([C@H]2C)[C@@]35OO4)CC1` (stereo partly drawn), the IC50 in experiment [1] came out at 260 nM; in experiment [2] it was 290 nM.

As for `CCOC1OC(=O)C(Cl)=C1N1CCN([C@@H]2O[C@@H]3O[C@@]4(C)CC[C@H]5[C@H](C)CC[C@@H]([C@H]2C)[C@@]35OO4)CC1` (stereo partly drawn), the concentration for half-maximal inhibition (IC50) in experiment [1] was greater than 700 nM; in experiment [2], 560 nM.

With `CC(C)[C@H]1CC[C@H](C)C[C@@H]1O[C@H]1OC(=O)C(Br)=C1N1CCN([C@@H]2O[C@@H]3O[C@@]4(C)CC[C@H]5[C@H](C)CC[C@@H]([C@H]2C)[C@@]35OO4)CC1`, the values for the IC50 in [1] and in experiment [2] were 360 nM and 390 nM, respectively.

`C[C@H]1[C@H](O)O[C@@H]2O[C@@]3(C)CC[C@H]4[C@H](C)CC[C@@H]1[C@@]24OO3`: the figures for the concentration for half-maximal inhibition (IC50) in experiment [1] and in experiment [2] were 220 nM and greater than 700 nM, respectively.

Consider `CC[C@]1(O)C[C@H]2CN(CCc3c([nH]c4ccccc34)[C@@](C(=O)OC)(c3cc4c(cc3OC)N(C=O)[C@H]3[C@@](O)(C(=O)OC)[C@H](OC(C)=O)[C@]5(CC)C=CCN6CC[C@]43[C@@H]65)C2)C1` [VINCRISTINE], for which the IC50 in experiment [1] was 300 nM; in [2], 270 nM.

For the compound `C[C@H]1[C@H](N2CCN(C3=C(Br)C(=O)O[C@@H]3O[C@H]3CC4CCC3(C)C4(C)C)CC2)O[C@@H]2O[C@@]3(C)CC[C@H]4[C@H](C)CC[C@@H]1[C@@]24OO3`, the concentration for half-maximal inhibition (IC50) in [1] and in experiment [2] was 480 nM in each case.

Take `CCOC1OC(=O)C(Br)=C1N1CCN([C@@H]2O[C@@H]3O[C@@]4(C)CC[C@H]5[C@H](C)CC[C@@H]([C@H]2C)[C@@]35OO4)CC1` (stereo partly drawn): the IC50 in experiment [1] is 500 nM; in experiment [2], 430 nM.

Regarding `COC1OC(=O)C(Cl)=C1N1CCN([C@@H]2O[C@@H]3O[C@@]4(C)CC[C@H]5[C@H](C)CC[C@@H]([C@H]2C)[C@@]35OO4)CC1` (stereo partly drawn), the viability at 10 µg/mL in experiment [3] amounted to 82.1%. Further, the IC50 in experiment [4] was 220 nM; in experiment [7], 80 nM; in [9], 100 nM; in [12] it was 160 nM; in [16], 100 nM; in [17], 100 nM. The half-inhibitory concentration (IC50) in [1] stood at 320 nM; in experiment [19] it was 110 nM; in experiment [2], 260 nM; in [20] it was 100 nM; in experiment [23], 100 nM. The Activity in [5] was 0.49%; in experiment [6], 14.42%; in [8], 0.14%; in [10], 8.77%; in experiment [11], 3.21%; in experiment [13] it was 0.73%. In addition, the figures for the Activity in [14], in experiment [15] and in experiment [18] were 20.35%, 6.06% and 4.26%, respectively. In [21], the viability at 0.1 µg/mL came to 88.6%. Moreover, the viability at 100 µg/mL in [22] stood at 60.3%.

For the origin of these results see ChEMBL document CHEMBL4732241, “Synthesis of artemisinin-piperazine-furan ether hybrids and evaluation of in vitro cytotoxic activity” (Eur J Med Chem, 2021).
